Data taken from BindingDB's records for doi:10.1016/j.ejmech.2016.08.061 (South China University of Technology, 2017).

Experiments:
Cholinesterase [1] = biological target: Cholinesterase (Equus caballus, UniProt P81908); assay: Irreversible inhibition of equine serum BuChE assessed as second order carbamylation rate constant using S-butyrylthiocholine iodide as substrate preincubated up to 45 mins followed by substrate addition measured after 5 mins; conditions: read-out: kon (M-1-s-1)
In short: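 Equine BChE, pH 8, 37°C, was preincubated for 1, 2, 4, 8, 15, 30 and 45 min with inhibitor at 1×10^-7 to 5×10^-6 M (seven levels). Residual activity was read by Ellman with BTCh and normalised to a water control at each time. kobs came from a one-phase exponential decay fit; k_I1 came from the linear kobs versus concentration relation.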

Cholinesterase [2] = biological target: Cholinesterase (Homo sapiens, UniProt P06276); assay: Irreversible inhibition of human plasma BuChE assessed as second order carbamylation rate constant using S-butyrylthiocholine iodide as substrate preincubated up to 45 mins followed by substrate addition measured after 5 mins; conditions: read-out: kon (M-1-s-1)
In short: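 Diluted human plasma BChE was preincubated for 1–45 min with inhibitor at 5×10^-9, 1×10^-8, 2.5×10^-8 and 5×10^-8 M. Residual Ellman activity with BTCh at pH 8 was normalised to a water control. kobs came from a one-phase exponential fit; k_I1 came from the slope of kobs versus concentration.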

Chain of Cholinesterase (Equus caballus, UniProt P81908) (P81908 whole entry): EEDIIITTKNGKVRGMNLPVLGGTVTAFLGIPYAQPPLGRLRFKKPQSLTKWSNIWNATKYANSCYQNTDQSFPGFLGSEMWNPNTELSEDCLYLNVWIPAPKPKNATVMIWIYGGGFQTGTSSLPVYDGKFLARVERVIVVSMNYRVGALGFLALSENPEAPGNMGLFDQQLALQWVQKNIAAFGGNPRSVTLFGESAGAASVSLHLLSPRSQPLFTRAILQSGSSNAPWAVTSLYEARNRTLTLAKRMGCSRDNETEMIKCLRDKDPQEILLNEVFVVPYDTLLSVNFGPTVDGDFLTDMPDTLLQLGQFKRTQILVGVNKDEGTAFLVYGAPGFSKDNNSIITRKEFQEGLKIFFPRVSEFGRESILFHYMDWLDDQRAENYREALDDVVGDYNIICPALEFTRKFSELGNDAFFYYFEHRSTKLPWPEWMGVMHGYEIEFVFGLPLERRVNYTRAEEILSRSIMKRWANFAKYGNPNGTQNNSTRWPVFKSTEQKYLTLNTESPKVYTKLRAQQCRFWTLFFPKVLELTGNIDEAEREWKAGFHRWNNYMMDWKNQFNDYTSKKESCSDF
Chain of Cholinesterase (Homo sapiens, UniProt P06276) (P06276 whole entry): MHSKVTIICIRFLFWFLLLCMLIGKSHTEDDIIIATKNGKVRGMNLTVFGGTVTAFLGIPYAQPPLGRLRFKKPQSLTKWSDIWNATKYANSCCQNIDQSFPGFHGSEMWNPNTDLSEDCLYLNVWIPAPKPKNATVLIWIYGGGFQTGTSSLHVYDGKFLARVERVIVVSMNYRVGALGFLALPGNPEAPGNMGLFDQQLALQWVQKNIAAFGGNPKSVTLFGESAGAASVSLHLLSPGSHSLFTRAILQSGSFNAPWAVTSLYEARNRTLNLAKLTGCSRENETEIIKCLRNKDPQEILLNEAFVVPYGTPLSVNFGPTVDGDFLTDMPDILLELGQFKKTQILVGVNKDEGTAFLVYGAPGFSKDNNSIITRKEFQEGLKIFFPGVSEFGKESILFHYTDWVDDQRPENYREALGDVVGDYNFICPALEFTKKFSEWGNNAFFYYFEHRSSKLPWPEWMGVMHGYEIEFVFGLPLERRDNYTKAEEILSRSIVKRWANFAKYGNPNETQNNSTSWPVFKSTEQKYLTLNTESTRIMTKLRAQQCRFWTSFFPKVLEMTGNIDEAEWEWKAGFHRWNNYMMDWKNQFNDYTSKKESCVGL

Structure (SMILES)	kon (Cholinesterase [1])	kon (Cholinesterase [2])
CCC(C)(C)NCC(O)c1cc(OC(=O)N(C)C)cc(OC(=O)N(C)C)c1 (centres undefined)	2370 M⁻¹ s⁻¹	100000 M⁻¹ s⁻¹
CCN(C)C(=O)Oc1cc(OC(=O)N(C)CC)cc(C(O)CNC(C)(C)CC)c1 (centres undefined)	2480 M⁻¹ s⁻¹	122000 M⁻¹ s⁻¹
